According to ChEMBL document CHEMBL5154785, “Hypothesis-Driven, Structure-Based Design in Photopharmacology: The Case of eDHFR Inhibitors” (J Med Chem, 2022):
Values after ≈ are worked out from the molar mass of the structure shown. Active and inactive are the calls of the source. No cut-off for these calls is given here.

Tests used:
[1] = tested on: Escherichia coli; test: Antibacterial activity against Escherichia coli CS1562 assessed as reduction in bacterial growth at 20 uM measured after 24 hrs under dark condition by plate reader method; format: functional, organism-based
Outline: (§1)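 E. coli CS1562 grown overnight at 37 °C in LB with tetracycline (10 μg/mL), then diluted to 0.002 OD600. Compound serial dilutions made in DMSO and diluted 25-fold in LB. Irradiated set exposed to 355 nm for 30 min before adding cells; dark set not irradiated. Triplicates grown overnight at 37 °C with OD600 read every 10 min, background-corrected to t=0.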

[2] = tested on: Escherichia coli; test: Antibacterial activity against Escherichia coli CS1562 assessed as reduction in bacterial growth at 20 uM irradiated with 355 nm light measured after 24 hrs by plate reader method; format: functional, organism-based; outline: as §1
[3] = Inhibition of Escherichia coli DHFR preincubated with NADPH for 3 mins followed by compound addition for 7 mins under dark condition by colorimetric assay
Outline: (§2)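 In-house E. coli DHFR expressed in BL21(DE3) and Ni-NTA purified. Enzyme (~20 ng) preincubated with 60 μM NADPH, then with inhibitor at 10^-5 to 10^-12 M final, 1% DMSO. Dark samples heat-adapted to the trans isomer; irradiated samples brought to PSS at 100 μM for 15–45 min. Reaction started with 15 μM dihydrofolate, A340 followed every 5 s for 300 s at 25 °C. Triplicates; activity taken relative to a DMSO control; IC50 from nonlinear regression.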

[4] = Inhibition of Escherichia coli DHFR irradiated with 390 nm light preincubated with NADPH for 3 mins followed by compound addition for 7 mins by colorimetric assay; outline: as §2
[5] = tested on: Escherichia coli; test: Antibacterial activity against Escherichia coli CS1562 assessed as reduction in bacterial growth under dark condition measured after 24 hrs by plate reader method; format: functional; outline: as §1
[6] = tested on: Escherichia coli; test: Antibacterial activity against Escherichia coli CS1562 assessed as reduction in bacterial growth irradiated with 355 nm light measured after 24 hrs by plate reader method; format: functional; conditions: CS1562, light or radiation study; outline: as §1
[7] = Half life of compound; format: physicochemical
Outline: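 Metastable-isomer thermal relaxation tracked as recovery of the π–π* band under stirring, at 25 °C in DMSO or eDHFR assay buffer, or at 37 °C in 10 mM Tris-HCl pH 7.0. Fitted to a first-order exponential.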

SMILES | IC50 [3] [µM] | IC50 [4] [µM] | MIC [5] [µM] | MIC [6] [µM] | also measured
COC(C)(C#Cc1cnc(N)nc1N)c1ccc(/N=N/c2cccc(C(=O)O)c2)cc1 (stereo not given) | – | – | – | – | Activity [1]: Active; Activity [2]: Active
Nc1ncc(-c2ccc(/N=N/c3ccccc3)cc2)c(N)n1 | > 10 | > 10 | – | – | –
COc1ccc(/N=N/c2ccc(COc3c(OC)cc(Cc4cnc(N)nc4N)cc3OC)cc2)cc1 | – | – | 20 (≈ 10 µg/mL) | 10 (≈ 5.01 µg/mL) | –
COc1cc(Cc2cnc(N)nc2N)cc(OC)c1OCc1cc(F)c(/N=N/c2c(F)cccc2F)c(F)c1 | – | – | 10 (≈ 5.42 µg/mL) | 5 (≈ 2.71 µg/mL) | –
Nc1ncc(C#Cc2ccc(/N=N/c3ccccc3)cc2)c(N)n1 | > 10 | > 10 | – | – | –
Nc1ncc(/N=N/c2ccccc2)c(N)n1 | > 10 | > 10 | – | – | half-life [7]: 10 s
COc1cc(Cc2cnc(N)nc2N)cc(OC)c1OCc1cc(Cl)c(/N=N/c2c(Cl)cccc2Cl)c(Cl)c1 | – | – | > 80 | 10 (≈ 6.08 µg/mL) | –
